Reference: ChEMBL document CHEMBL2146475, “A novel bitriazolyl acyclonucleoside endowed with dual antiproliferative and immunomodulatory activity” (J Med Chem, 2012)
Activity calls are given as the source filed them. No cut-off for these calls is given here.

Experiments:
MIA PaCa-2 [1] = experiment: Induction of apoptosis in multidrug-resistant human MIAPaCa2 cells assessed as increase in caspase-3/7 activity after 48 hrs by caspase-Glo 3/7 assay; format: functional, cell-based
How it was run: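 MiaPaCa-2 cells treated 48 h, with untreated and gemcitabine references. Caspase-3/7 activity measured. Run in triplicate.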

MIA PaCa-2 [2] = experiment: Induction of apoptosis in multidrug-resistant human MIAPaCa2 cells assessed as necrotic cells after 48 hrs using AnnexinV-FITC conjugated 7- AAD staining by flow cytometry (reference value: 0.17%); format: functional
MIA PaCa-2 [3] = experiment: Induction of apoptosis in multidrug-resistant human MIAPaCa2 cells assessed as late apoptotic cells after 48 hrs using AnnexinV-FITC conjugated 7- AAD staining by flow cytometry (reference value: 0.21%); format: functional
MIA PaCa-2 [4] = experiment: Induction of apoptosis in multidrug-resistant human MIAPaCa2 cells assessed as early apoptotic cells after 48 hrs using AnnexinV-FITC conjugated 7- AAD staining by flow cytometry (reference value: 2.54%); format: functional
MIA PaCa-2 [5] = experiment: Induction of apoptosis in multidrug-resistant human MIAPaCa2 cells assessed as increase in DNA/histone nucleosome release after 48 hrs by ELISA relative to control; format: functional
How it was run: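 MiaPaCa-2 cells treated 48 h, with untreated and gemcitabine references. Cytoplasmic DNA/histone nucleosome release detected by ELISA and compared with untreated cells. Run in triplicate.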

MIA PaCa-2 [6] = experiment: Cell cycle arrest in multidrug-resistant human MIAPaCa2 cells assessed as accumulation at sub-G0/G1 phase after 48 hrs by propidium iodide staining based FACS flow cytometry (reference value: 1.17%); format: functional
MIA PaCa-2 [7] = experiment: Cytotoxicity against multidrug-resistant human MIAPaCa2 cells assessed as cell viability after 48 hrs by MTT assay; format: functional, cell-based
How it was run: (§1)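 Cells left untreated or incubated with compound over 50 nM to 200 μM for 48 h. Viability read by MTT. Values are mean SE of three independent experiments, and IC50 is taken from the dose-response curves.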

MIA PaCa-2 [8] = experiment: Cytotoxicity against multidrug-resistant human MIAPaCa2 cells assessed as cell viability at 50 uM after 48 hrs by MTT assay; format: functional, cell-based
How it was run: (§2)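 Cells left untreated or incubated at 50 μM for 48 h, with gemcitabine 50 μM as reference. Viability read by MTT.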

PC-3 [9] = experiment: Cytotoxicity against human PC3 cells assessed as cell viability after 48 hrs by MTT assay; format: functional, cell-based; how it was run: as §1
Capan-2 [10] = experiment: Cytotoxicity against human Capan2 cells assessed as cell viability after 48 hrs by MTT assay; format: functional, cell-based; how it was run: as §1
PC-3 [11] = experiment: Cytotoxicity against human PC3 cells assessed as cell viability at 50 uM after 48 hrs by MTT assay; format: functional, cell-based; how it was run: as §2
[12] = target: T1, Toll-like receptor 7 (Mus musculus) (UniProt P58681); experiment: Activation of TLR7 in C57BL/6 mouse bone marrow dendritic cells assessed as increase of IL6 production after 24 hrs by ELISA; format: cell-based
T1 sequence (whole entry): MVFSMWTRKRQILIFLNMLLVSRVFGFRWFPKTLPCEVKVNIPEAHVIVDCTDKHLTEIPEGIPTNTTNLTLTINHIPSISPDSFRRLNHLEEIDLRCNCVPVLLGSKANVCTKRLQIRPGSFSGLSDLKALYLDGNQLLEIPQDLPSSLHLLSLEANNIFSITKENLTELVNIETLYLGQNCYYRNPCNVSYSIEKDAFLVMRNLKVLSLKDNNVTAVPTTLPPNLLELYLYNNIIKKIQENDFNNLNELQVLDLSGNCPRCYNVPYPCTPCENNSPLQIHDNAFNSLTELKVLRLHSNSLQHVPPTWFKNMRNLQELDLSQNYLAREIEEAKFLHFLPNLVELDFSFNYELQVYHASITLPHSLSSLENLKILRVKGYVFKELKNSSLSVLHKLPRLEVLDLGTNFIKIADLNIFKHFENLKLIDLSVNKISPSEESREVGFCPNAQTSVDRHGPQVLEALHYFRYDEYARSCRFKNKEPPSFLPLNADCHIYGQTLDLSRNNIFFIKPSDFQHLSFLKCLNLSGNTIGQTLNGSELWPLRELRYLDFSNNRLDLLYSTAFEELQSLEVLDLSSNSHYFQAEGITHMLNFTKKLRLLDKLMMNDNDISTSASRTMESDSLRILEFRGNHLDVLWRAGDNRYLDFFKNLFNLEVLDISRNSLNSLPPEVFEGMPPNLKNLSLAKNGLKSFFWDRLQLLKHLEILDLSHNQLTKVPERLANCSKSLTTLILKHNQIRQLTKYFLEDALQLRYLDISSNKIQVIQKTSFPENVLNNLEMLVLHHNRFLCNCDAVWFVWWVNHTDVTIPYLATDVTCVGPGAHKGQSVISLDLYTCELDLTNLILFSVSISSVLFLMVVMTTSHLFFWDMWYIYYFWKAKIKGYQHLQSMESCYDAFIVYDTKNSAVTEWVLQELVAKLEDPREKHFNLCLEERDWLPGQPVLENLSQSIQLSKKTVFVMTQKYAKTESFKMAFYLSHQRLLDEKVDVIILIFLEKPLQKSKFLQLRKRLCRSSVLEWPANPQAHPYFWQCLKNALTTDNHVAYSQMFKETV
How it was run: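 Bone marrow dendritic cells from wild-type mice, left untreated or stimulated with two doses for 24 h. IL-6 in culture supernatants measured by ELISA. Mean SD of four mice per group.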

PANC-1 [13] = experiment: Cytotoxicity against human PANC1 cells assessed as cell viability after 48 hrs by MTT assay; format: functional, cell-based; how it was run: as §1
Dendritic cell [14] = experiment: Immunostimulatory activity against TLR7-deficient C57BL/6 mouse bone marrow dendritic cells assessed as increase in IL-12p40 level at 10 uM after 24 hrs by ELISA; format: functional, cell-based
How it was run: (§3)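 Bone marrow dendritic cells from wild-type, TLR3−/−, TLR7−/− and TLR9−/− mice, left untreated or stimulated with different doses for 24 h. IL-12p40 protein in culture supernatants measured by ELISA.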

MCF7 [15] = experiment: Cytotoxicity against human MCF7 cells assessed as cell viability at 50 uM after 48 hrs by MTT assay; format: functional, cell-based; how it was run: as §2
Dendritic cell [16] = experiment: Immunostimulatory activity against TLR9-deficient C57BL/6 mouse bone marrow dendritic cells assessed as increase in IL-12p40 level at 3 to 10 uM after 24 hrs by ELISA; format: functional, cell-based; how it was run: as §3
PANC-1 [17] = experiment: Cytotoxicity against human PANC1 cells assessed as cell viability at 50 uM after 48 hrs by MTT assay; format: functional, cell-based; how it was run: as §2
MCF7 [18] = experiment: Cytotoxicity against human MCF7 cells assessed as cell viability after 48 hrs by MTT assay; format: functional, cell-based; how it was run: as §1
HeLa [19] = experiment: Cytotoxicity against human HeLa cells assessed as cell viability after 48 hrs by MTT assay; format: functional, cell-based; how it was run: as §1
Dendritic cell [20] = experiment: Immunostimulatory activity against wild type C57BL/6 mouse bone marrow dendritic cells assessed as increase in IL-12p40 level at 3 to 10 uM after 24 hrs by ELISA; format: functional, cell-based; how it was run: as §3
Dendritic cell [21] = experiment: Immunostimulatory activity against TLR3-deficient C57BL/6 mouse bone marrow dendritic cells assessed as increase in IL-12p40 level at 3 to 10 uM after 24 hrs by ELISA; format: functional, cell-based; how it was run: as §3
Capan-2 [22] = experiment: Cytotoxicity against human Capan2 cells assessed as cell viability at 50 uM after 48 hrs by MTT assay; format: functional, cell-based; how it was run: as §2
HeLa [23] = experiment: Cytotoxicity against human HeLa cells assessed as cell viability at 50 uM after 48 hrs by MTT assay; format: functional, cell-based; how it was run: as §2

Nc1ccn([C@@H]2O[C@H](CO)[C@@H](O)C2(F)F)c(=O)n1 [GEMCITABINE]
Activity (MIA PaCa-2 [1]): Active | Activity (MIA PaCa-2 [2]): 0.35% | Activity (MIA PaCa-2 [3]): 0.86% | Activity (MIA PaCa-2 [4]): 10.47% | Activity (MIA PaCa-2 [5]): Active | Activity (MIA PaCa-2 [6]): 7.9%

COC(=O)c1nc(-c2cn(Cc3ccc4ccc5cccc6ccc3c4c56)nn2)n([C@@H]2O[C@H](COC(C)=O)[C@@H](OC(C)=O)[C@H]2OC(C)=O)n1
Activity (MIA PaCa-2 [7]): inactive

COC(=O)c1nc(Nc2ccc3ccc4cccc5ccc2c3c45)n(COCCOC(C)=O)n1
Activity (MIA PaCa-2 [8]): inactive

NC(=O)c1nc(-c2cn(Cc3ccc4ccc5cccc6ccc3c4c56)nn2)n(COCCO)n1
Activity (MIA PaCa-2 [7]): Active

COC(=O)c1nc(-c2cn(Cc3ccccc3)nn2)n(COCCOC(C)=O)n1
Activity (MIA PaCa-2 [8]): inactive

COC(=O)c1nc(-c2cn(Cc3ccc4ccc5cccc6ccc3c4c56)nn2)nn1COCCOC(C)=O
Activity (MIA PaCa-2 [8]): inactive

COC(=O)c1nc(C#Cc2ccc3ccc4cccc5ccc2c3c45)n(COCCOC(C)=O)n1
Activity (MIA PaCa-2 [8]): inactive

COC(=O)c1nc(-c2cn(-c3ccc4ccc5cccc6ccc3c4c56)nn2)n(COCCOC(C)=O)n1
Activity (MIA PaCa-2 [8]): inactive

COC(=O)c1nc(-c2cn(Cc3ccc4cc5ccccc5cc4c3)nn2)n(COCCOC(C)=O)n1
Activity (MIA PaCa-2 [8]): inactive

COC(=O)c1nc(-c2cn(Cc3ccc4ccc5cccc6ccc3c4c56)nn2)n(COCCOC(C)=O)n1
Activity (PC-3 [9]): Dose-dependent effect | IC50 (PC-3 [9]; PC-3, 48 h): ≤ 10 µM | Activity (Capan-2 [10]): Dose-dependent effect | IC50 (Capan-2 [10]; Capan-2, 48 h): ≤ 10 µM | Activity (PC-3 [11]): Active | Activity (MIA PaCa-2 [1]): Active | Activity [12]: Dose-dependent effect | Activity (PANC-1 [13]): Dose-dependent effect | IC50 (PANC-1 [13]; PANC-1, 48 h): ≤ 10 µM | Activity (Dendritic cell [14]): inactive | Activity (MIA PaCa-2 [2]): 0.41% | Activity (MCF7 [15]): Active | Activity (Dendritic cell [16]): Active | Activity (PANC-1 [17]): Active | Activity (MIA PaCa-2 [3]): 22.44% | Activity (MCF7 [18]): Dose-dependent effect | IC50 (MCF7 [18]; MCF7, 48 h): ≤ 10 µM | Activity (MIA PaCa-2 [4]): 28.48% | Activity (HeLa [19]): Dose-dependent effect | IC50 (HeLa [19]): ≤ 10 µM | fold change (FC) (MIA PaCa-2 [5]): 15 | Activity (Dendritic cell [20]): Active | Activity (MIA PaCa-2 [7]): Dose-dependent effect | IC50 (MIA PaCa-2 [7]; MIA PaCa-2, 48 h): ≤ 10 µM | Activity (MIA PaCa-2 [8]): Active | Activity (Dendritic cell [21]): Active | Activity (Capan-2 [22]): Active | Activity (HeLa [23]): Active | Activity (MIA PaCa-2 [6]): 36.9%

COC(=O)c1nc(-c2cn(Cc3ccc4ccccc4c3)nn2)n(COCCOC(C)=O)n1
Activity (MIA PaCa-2 [8]): inactive

COC(=O)c1nc(CCc2ccc3ccc4cccc5ccc2c3c45)n(COCCOC(C)=O)n1
Activity (MIA PaCa-2 [8]): inactive
